The list is not random: actives were taken first. Their share in the collection is about 1.6%.
PKA-R1A act: activators of PKA-R1A holoenzyme, primary screen, biochemical, fluorescence polarization, Cy5-IP20, bovine R1A, mouse PKAc; cAMP-dependent protein kinase type I-alpha regulatory subunit (Bos taurus) + …; PKA-R1A dissociation; scaled: DMSO 0%, 113 µM cGMP 100%; activation, % at 11.4 µM; 340,000 tested, 0.083% active; AID 504707, 2011;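 active = percent activation above the mean of all tested compounds plus 3 SD, cut at about 19% in these data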;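 also: higher means more PKAc released from R1A so a rise in polarization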
NR2E3 ag-1: NR2E3 agonists in two-hybrid cells, primary screen, cell-based, luminescence, CHO-S, Gal4-NCOR/VP16-NR2E3; Photoreceptor-specific nuclear receptor (Homo sapiens), Q9Y5X4; luciferase; inhibition of corepressor binding, % at 3.98 µM; 360,000 tested, 0.35% active; AID 602229, 2012;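 active = inhibition above the mean of all tested compounds plus 3 SD, cut at about 70% in these data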;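 also: 0% = DMSO with NR2E3 transfected cells and 100% = cells lacking NR2E3 construct; higher means lower luciferase signal from less NR2E3 corepressor binding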
NR1D1 modulator: modulators of Rev-erb alpha DNA binding, primary screen, biochemical, FITC-DNA, fluorescence polarization, uHTS; Nuclear receptor subfamily 1 group D member 1 (Homo sapiens), P20393; Rev-erbα–FITC-DNA binding, 90 min; activity, % at 10 µM; 370,000 tested, 0.79% active; AID 1259318, 2017;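 active = activity above about 14%, limit read from the data; passing the limit was not always enough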;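 also: 0% = DMSO wells with 35 nM protein and 100% = DMSO wells with 750 nM protein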
Target sequence (P20393 whole entry, looked up): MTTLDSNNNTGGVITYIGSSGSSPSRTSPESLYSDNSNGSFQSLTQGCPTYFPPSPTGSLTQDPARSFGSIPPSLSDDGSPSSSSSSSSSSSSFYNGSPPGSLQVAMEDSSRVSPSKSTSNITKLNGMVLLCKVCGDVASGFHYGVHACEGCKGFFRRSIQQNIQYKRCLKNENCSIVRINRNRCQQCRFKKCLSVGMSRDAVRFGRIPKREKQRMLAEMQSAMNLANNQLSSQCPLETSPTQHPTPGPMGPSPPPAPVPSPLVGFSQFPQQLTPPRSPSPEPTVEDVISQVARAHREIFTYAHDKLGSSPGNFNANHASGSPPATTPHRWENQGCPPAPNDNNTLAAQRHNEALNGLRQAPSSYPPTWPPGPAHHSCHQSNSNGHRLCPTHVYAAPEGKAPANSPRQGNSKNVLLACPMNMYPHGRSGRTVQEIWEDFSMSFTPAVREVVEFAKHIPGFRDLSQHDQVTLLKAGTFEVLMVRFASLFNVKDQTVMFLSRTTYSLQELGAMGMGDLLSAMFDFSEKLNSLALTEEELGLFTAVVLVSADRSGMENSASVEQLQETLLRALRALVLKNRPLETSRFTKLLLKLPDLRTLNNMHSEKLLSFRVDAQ
PKA-R2B activ: activators of PKA-R2B holoenzyme, primary screen, biochemical, fluorescence polarization, Cy5-IP20, human. PKA-R2B holoenzyme dissociation; R2B truncated from residue 108, S112A mutant; 0% DMSO only, 100% 113 µM cGMP. activation, % at 11.4 µM. 340,000 tested, 0.079% active. AID 504700, 2011;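 active = activation above a cutoff set at the mean over all compounds plus 3 SD, cut at about 18% in these data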;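 also: higher means more holoenzyme dissociation and a rise in polarization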
NR2E3 ag-2: inhibitors of NR2E3-RetCOR corepressor binding, primary screen, NR2E3 agonist project, biochemical, TR-FRET, GST-NR2E3, biotin-RetCOR; 1536-well; inhibition of corepressor binding, % at 4.78 µM; 320,000 tested, 0.12% active; AID 2300, 2010;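 active = percent inhibition above the cutoff of mean plus 3 SD of all tested compounds, set per screening campaign, cut at about 20% in these data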;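 also: 0% = DMSO wells and 100% = biotin wells as full block of FRET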
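Assay system: NR2E3–RetCOR corepressor complex. Quantity: 1.35 nM GST-NR2E3. Buffer or medium: pH 7.5 Tris-based buffer. Reagent: biotinylated RetCOR corepressor at 7 nM final. Schedule: 5 h at 4 °C. Detection: TR-FRET, emission read at 617 and 671 nm. Replicates: one well per compound, singlicate testing.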
PG9 Ab binder: binders of HIV-1 gp120 antibody PG9, primary screen, biochemical, TR-FRET; HIV-1 gp120 / PG9 antibody interaction; TR-FRET gp120-PG9 antibody binding; inhibition, % at 6.7 µM; 360,000 tested, 0.43% active; AID 624416, 2012; in the data active = inhibition above about 8.5%
Rev-erbA confirm: modulators of Rev-erb alpha DNA binding, confirmation, biochemical, FITC-DNA, fluorescence polarization, single point; shares compounds with NR1D1 modulator; 90 min; activation, % at 25 µM; 3,000 tested, 61% active; AID 1259319, 2017;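 active = activation at or above a set limit, or at least 3 SD above the negative control mean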;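 also: 0% = 35 nM protein with DMSO and 100% = 750 nM protein high control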
RORg counter: modulation of RORgamma DNA binding, dose response, counter-screen for Rev-erb alpha modulator project, biochemical, fluorescence polarization, FITC-DNA | shares compounds with NR1D1 modulator | 910 tested, 8% active | purified RORgamma protein-FITC-DNA binding | IC50, µM | AID 1259320, 2017;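 active = Compounds whose fitted half-maximal concentration for disrupting protein-DNA binding is below 10 micromolar; the record names Rev-erb in its text, so the target is in doubt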
Numbers without * were called inactive; i = inactive; x = no result given.

SMILES	PKA-R1A act	NR2E3 ag-1	NR1D1 modulator	PKA-R2B activ	NR2E3 ag-2	PG9 Ab binder	Rev-erbA confirm	others
COc1ccc(/C=N/NC(=O)Nc2cccc3nsnc23)c(OC)c1	-20.1	-13.1	68.1*	-3.8	2.3	-0.7	23.6*
CCOC(=O)N1C(=O)C[C@](Sc2ccc(OC)cc2)(C(=O)N2CCN(C(C)=O)CC2)[C@H]1c1ccc(OC)cc1	x	x	-0.8	x	x	x	x
CN(CC(=O)Nc1ccc(F)cc1)C(=O)COC(=O)CNC(=O)c1sc2ccccc2c1Cl	-7.3	20.4	22.8*	-8.1	-1.2	6.2	9.1
Cc1ccc(C)c(OCCn2cc(C(=O)O)c3ccccc32)c1	x	-25.5	-3.5	x	-0.7	1.2	x
O=C(Cn1c(=S)[nH]c2ccccc2c1=O)NCCc1ccccc1	7.2	-15.9	31.1*	-4.6	-0.1	5.2	30.9*	RORg counter=>40
Cc1cc(-c2csc3nc[nH]c(=S)c23)cc(C)c1C	5.6	32.2	61.2*	-6.5	0.7	-0.1	62.3*	RORg counter=>40
COC(=O)C[C@H]1CC[C@H]2[C@H](COc3ccc(NS(=O)(=O)c4cccc(F)c4)cc3C(=O)N2C)O1	x	x	0.7	x	x	x	x
O=[N+]([O-])c1ccc(Oc2cccc(F)c2)c2ccncc12	15.5	-29.8	13.8*	-0.2	0.4	-0.7	9.0
COC(=O)C1CN(C2CC2)CCS(=O)(=O)N1Cc1cn(Cc2ccccc2)nn1 (configuration not stated)	x	x	0.6	x	x	x	x
c1ccc(-c2ccc(C3=Nn4c(nnc4-c4ccccn4)SC3)cc2)cc1	x	x	-6.2	x	x	x	x
Cc1cc(/C=C2\C(=N)N3C(SCc4ccccc4)=NSC3=NC2=O)c(C)n1Cc1ccccc1	-1.5	-37.5	73.5*	-10.1	2.4	-2.4	41.3*
Cc1cc(C(=O)N2CCN(S(C)(=O)=O)CC2)sc1-c1ccccc1	-10.7	-15.3	41.2*	-14.1	5.7	-0.2	35.0*
Cc1nnc(NC(=O)c2oc3c(ccc4ccccc43)c2C)s1	-3.2	-13.5	38.7*	-17.8	4.4	0.8	28.5*
CCCCCn1nnnc1C1(C)Cn2nccc2C(=O)N1Cc1ccco1 (configuration not stated)	x	x	-4.1	x	x	x	x
COC(=O)[C@]12C[C@H](CC(=O)N3CCSCC3)C(=O)N(CCC3=CCCCC3)C1=C[C@H](C(C)(C)C)O[C@@H]2C	x	x	-8.6	x	x	0.2	x
O=C(Nc1ccccc1)c1cccc(-c2nnc(-c3ccccc3)o2)c1	-6.5	-92.9	30.4*	-11.7	-0.5	1.0	10.3
COc1ccc(Cl)cc1C(=O)Nc1ccc(Br)c(C)n1	-6.5	-12.7	28.1*	8.5	1.9	-3.0	4.5
COc1ccc(N=Nc2cc(C)ccc2O)cc1	2.1	-122.4	4.7	-2.4	1.0	-0.2	x
CCOC(=O)c1nn(-c2ccc(Cl)cc2)c2nc(-c3ccc(C)cc3)c(C#N)c(=O)n12	1.8	-5.9	36.3*	-4.2	-1.4	0.1	37.1*	RORg counter=>40
Cn1cc(CCOCc2ccccn2)c2ccccc21	x	x	-1.4	x	x	-0.8	x
Cc1cc(N(C)C)cc(C)c1N=Nc1cc[n+]([O-])cc1	6.5	-1.4	26.7*	3.3	x	-6.7	24.5*
COc1ccc2c3c([nH]c2c1)[C@]1(CCNC=O)Nc2ccccc2C1=NCC3	x	x	-6.6	x	x	x	x

Screening data from PubChem BioAssay.
